{"source": "paper PMC7729281", "about": "(Biochemistry, 2020)", "key": {"h12-LOX": {"target": "T1, h12-LOX (Homo sapiens, UniProt P18054)", "T1 sequence (P18054 1-663)": "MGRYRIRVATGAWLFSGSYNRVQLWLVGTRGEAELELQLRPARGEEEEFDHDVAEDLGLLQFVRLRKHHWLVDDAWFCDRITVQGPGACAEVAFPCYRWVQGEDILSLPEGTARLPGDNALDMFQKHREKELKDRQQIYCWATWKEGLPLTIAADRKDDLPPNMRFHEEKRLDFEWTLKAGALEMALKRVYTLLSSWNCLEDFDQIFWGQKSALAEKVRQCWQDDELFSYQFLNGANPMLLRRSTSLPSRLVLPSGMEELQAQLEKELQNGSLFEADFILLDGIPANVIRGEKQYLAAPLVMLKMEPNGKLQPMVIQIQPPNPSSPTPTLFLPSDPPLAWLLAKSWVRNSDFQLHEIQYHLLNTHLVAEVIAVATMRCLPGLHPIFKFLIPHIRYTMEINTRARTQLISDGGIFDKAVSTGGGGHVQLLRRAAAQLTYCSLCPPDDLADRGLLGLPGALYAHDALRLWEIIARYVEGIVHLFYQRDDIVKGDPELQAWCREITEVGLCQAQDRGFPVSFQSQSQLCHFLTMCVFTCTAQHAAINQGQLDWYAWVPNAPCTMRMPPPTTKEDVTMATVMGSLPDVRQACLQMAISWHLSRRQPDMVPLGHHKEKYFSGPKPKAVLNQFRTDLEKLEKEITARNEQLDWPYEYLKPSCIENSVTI", "test": "Allosteric modulation of 14S-HpDHA epoxidation by h12-LOX", "format": "biochemical", "details": "14S-HpDHA titrated 1 to 50 μM, 76% at start", "method_in_brief": "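Recombinant human h15-LOX-1 (0.125 μM, 25 mM HEPES pH 7.5, 20 min) or h12-LOX (0.3 μM, pH 8.0, 1 h) reacted at room temperature with 1 μM 14S-HpDHA while oxylipin modulator was titrated (1–100 μM), or with 14S-HpDHA varied alone (1–50 μM). Products were reduced and analysed by LC-MS. Dehydration (epoxide) versus oxygenation product percentages were calculated, N = 3.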"}, "h15-LOX-2": {"target": "T2, h15-LOX-2 (Homo sapiens, UniProt O15296)", "T2 sequence (O15296 1-676)": "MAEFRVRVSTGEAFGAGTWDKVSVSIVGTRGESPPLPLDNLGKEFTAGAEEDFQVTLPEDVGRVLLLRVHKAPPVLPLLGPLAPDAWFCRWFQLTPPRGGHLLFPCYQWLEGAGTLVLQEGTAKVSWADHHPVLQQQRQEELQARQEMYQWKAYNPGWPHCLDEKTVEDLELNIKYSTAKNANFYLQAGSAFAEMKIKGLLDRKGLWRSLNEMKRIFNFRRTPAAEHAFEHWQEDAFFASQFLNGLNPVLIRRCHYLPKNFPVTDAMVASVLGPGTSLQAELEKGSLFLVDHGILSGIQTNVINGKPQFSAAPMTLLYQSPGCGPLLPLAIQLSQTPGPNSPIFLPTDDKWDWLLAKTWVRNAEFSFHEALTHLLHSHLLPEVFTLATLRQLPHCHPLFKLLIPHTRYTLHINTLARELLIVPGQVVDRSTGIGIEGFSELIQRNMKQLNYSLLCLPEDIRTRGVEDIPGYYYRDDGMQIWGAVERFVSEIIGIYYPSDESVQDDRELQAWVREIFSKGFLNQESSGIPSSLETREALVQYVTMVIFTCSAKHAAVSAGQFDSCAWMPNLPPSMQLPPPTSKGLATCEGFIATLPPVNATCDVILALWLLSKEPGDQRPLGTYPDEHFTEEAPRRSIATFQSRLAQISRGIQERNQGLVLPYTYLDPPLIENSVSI", "test": "Steady-state kinetics of h15-LOX-2 with 14S-HpDHA", "format": "biochemical", "details": "various 14S-HpDHA concentrations", "method_in_brief": "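Reactions were run in a quartz cuvette containing 2 mL of 25 mM HEPES, pH 7.5, at room temperature, with 14S-HpDHA at various concentrations. The 14S-HpDHA stock was quantified at 234 nm in methanol (ε 27 000 M−1 cm−1). Product formation was followed by absorbance at 270 nm (ε 37 000 M−1 cm−1), with triplicate reactions.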"}}}
{"smiles": "CC/C=C\\C/C=C\\C[C@@H](/C=C/C=C\\C/C=C\\C/C=C\\CCC(=O)O)OO", "note": "[14S-HpDHA, 14S-hydroperoxy-4Z,7Z,10Z,12E,16Z,19Z-docosahexaenoic acid]", "values": [{"measurement": "epoxidation product at end of titration", "setting": "h12-LOX", "value": 19, "unit": "%"}, {"measurement": "reaction with h15-LOX-2", "setting": "h15-LOX-2", "value": "not to react"}]}
